Data published in publication PMC8190911 (ACS Omega, 2021).
pIC50: −log10 of the molar value.

Assays:
[1] = test system: rat splenic lymphocytes; assay: Splenic lymphocyte proliferation with Con-A and HU; assay type: cell-based; details: HU 50 μM, rutin or gallic acid 10 μM, Con-A 5 μg/mL, 48 h, MTT
Method in brief: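 Spleens were taken aseptically from control rats into incomplete RPMI and minced through a strainer. Erythrocytes were lysed with 155 mM NH4Cl, 12 mM NaHCO3 and 0.1 mM EDTA, and the cells were washed and resuspended in complete RPMI. Cells were seeded at 2.5 × 10^4 per well, pretreated with test compound plus HU for 1 h at 37 °C, then stimulated with Con-A for 48 h. MTT (2.5 mg/mL, 20 μL) was added for 4 h and absorbance read at 570 nm. Groups were compared by Student's t-test.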

[2] = target: T1, horseradish peroxidase (HRP) (Armoracia rusticana, UniProt P00433); assay: Inhibition of HRP activity; assay type: biochemical
T1 sequence (P00433 31-338 limits assumed): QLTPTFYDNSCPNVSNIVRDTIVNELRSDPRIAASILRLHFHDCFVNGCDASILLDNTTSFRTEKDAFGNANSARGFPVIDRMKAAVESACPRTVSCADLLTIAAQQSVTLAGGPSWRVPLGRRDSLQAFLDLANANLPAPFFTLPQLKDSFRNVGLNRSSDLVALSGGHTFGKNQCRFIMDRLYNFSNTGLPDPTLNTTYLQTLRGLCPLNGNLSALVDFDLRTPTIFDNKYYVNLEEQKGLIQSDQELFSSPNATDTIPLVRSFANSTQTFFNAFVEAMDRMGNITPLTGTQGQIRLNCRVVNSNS
Method in brief: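 HRP (10 μL) combined with test compound (10 μL, 250–1000 μM) and 100 μL TMB. Reaction started with 0.03% (v/v) H2O2. The blue oxidised TMB product was read at 655 nm and % inhibition calculated against uninhibited activity. Sodium azide at 1000 μM served as reference inhibitor. Performed in triplicate.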

[3] = test system: OATP1B3; details: read-out: IC50, inhibition of OATP1B3-mediated transport of CCK-8; ref Li et al.; cited from earlier work
[4] = rat; cited from earlier work
[5] = target: urease from Canavalin ensiformis (jack bean) (Canavalia ensiformis, UniProt P07374); assay: Inhibition of urease activity; assay type: biochemical
[6] = test system: red blood cells; assay: Hemolysis assay on rat RBCs; assay type: cell-based; details: up to 1 mg/mL, 30 min at 37 °C
Method in brief: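 Blood from control rats drawn into aqueous EDTA and spun at 8000 rpm for 10 min. RBCs washed three times in PBS (pH 7.4) and diluted 1:10. Diluted cells (100 μL) mixed with 900 μL PBS containing test compound at 0.1 to 1 mg/mL. Blank PBS served as negative control and 1% Triton X-100 as positive control. Incubated 30 min at 37 °C with shaking, spun at 4 °C, supernatant absorbance read at 540 nm. % hemolysis scaled between the PBS and Triton absorbances.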

[7] = test system: CYP2E1; details: cited from earlier work
[8] = at the concentration range of 250–1000 μM

Chain of urease from Canavalin ensiformis (jack bean) (P07374 whole entry, looked up): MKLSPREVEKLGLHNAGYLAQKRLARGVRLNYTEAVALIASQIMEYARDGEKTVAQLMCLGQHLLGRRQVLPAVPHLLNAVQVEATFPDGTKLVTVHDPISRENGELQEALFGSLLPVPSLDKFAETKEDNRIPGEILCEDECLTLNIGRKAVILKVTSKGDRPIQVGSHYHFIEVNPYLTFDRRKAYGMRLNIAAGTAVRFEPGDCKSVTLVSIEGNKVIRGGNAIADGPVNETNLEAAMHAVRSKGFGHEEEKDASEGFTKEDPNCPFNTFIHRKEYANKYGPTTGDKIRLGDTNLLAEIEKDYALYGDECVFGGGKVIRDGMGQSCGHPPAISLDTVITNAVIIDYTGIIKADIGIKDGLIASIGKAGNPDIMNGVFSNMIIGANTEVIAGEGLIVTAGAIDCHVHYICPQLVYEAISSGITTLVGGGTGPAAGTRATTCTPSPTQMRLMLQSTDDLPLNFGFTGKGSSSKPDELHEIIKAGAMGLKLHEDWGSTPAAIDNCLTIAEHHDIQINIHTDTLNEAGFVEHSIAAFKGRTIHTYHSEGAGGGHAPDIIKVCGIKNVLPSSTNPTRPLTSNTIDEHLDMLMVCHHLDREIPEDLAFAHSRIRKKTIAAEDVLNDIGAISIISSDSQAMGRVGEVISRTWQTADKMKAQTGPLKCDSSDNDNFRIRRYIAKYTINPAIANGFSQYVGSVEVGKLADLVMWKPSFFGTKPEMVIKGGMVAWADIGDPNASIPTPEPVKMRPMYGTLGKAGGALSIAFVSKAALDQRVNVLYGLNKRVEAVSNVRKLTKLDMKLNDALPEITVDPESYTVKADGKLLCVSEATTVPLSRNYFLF

NC(=O)NO [HU, Hydroxyurea, reference compound]
effect on proliferation of lymphocytes [1]: decreased

O=C(O)c1cc(O)c(O)c(O)c1 [gallic acid]
inhibition of HRP [2, 8]: 53–70% | pIC50 [3]: 5.80 | effect on oral exposure of rosuvastatin [4]: augmented the oral exposure of rosuvastatin | pIC50 [5]: 3.20 | effect on proliferation of lymphocytes [1]: significantly elevated the proliferation of lymphocytes

C[C@@H]1O[C@@H](OC[C@H]2O[C@@H](Oc3c(-c4ccc(O)c(O)c4)oc4cc(O)cc(O)c4c3=O)[C@H](O)[C@@H](O)[C@@H]2O)[C@H](O)[C@H](O)[C@H]1O [rutin, Rutin]
inhibition of HRP [2, 8]: 40–64% | RBCs lysis (% Hb released relative to positive and negative controls) [6]: ≤ 5% | pIC50 [5]: 3.11 | effect on proliferation of lymphocytes [1]: no considerable influence | effect on expression of CYP2E1 [7]: enhanced its expression

[N-]=[N+]=[N-].[Na+] [sodium azide, reference compound]
inhibition of HRP ([2]; at a concentration of 1000 μM): 97%
